# Screening results as filed in PubChem.
# GPR7 antag: human neuropeptides B/W receptor 1 antagonism; P48145; GPR7-expressing cells, fluorescence antagonist assay; inhibition, % at 4.4 µM; hit rate 1.1% among 290,000; in the data active means inhibition above about 16%, passing the limit was not always enough;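 further: cells stimulated with the agonist NPW; 0% = agonist with vehicle and 100% = vehicle without agonist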
# Target sequence (P48145 whole entry, looked up): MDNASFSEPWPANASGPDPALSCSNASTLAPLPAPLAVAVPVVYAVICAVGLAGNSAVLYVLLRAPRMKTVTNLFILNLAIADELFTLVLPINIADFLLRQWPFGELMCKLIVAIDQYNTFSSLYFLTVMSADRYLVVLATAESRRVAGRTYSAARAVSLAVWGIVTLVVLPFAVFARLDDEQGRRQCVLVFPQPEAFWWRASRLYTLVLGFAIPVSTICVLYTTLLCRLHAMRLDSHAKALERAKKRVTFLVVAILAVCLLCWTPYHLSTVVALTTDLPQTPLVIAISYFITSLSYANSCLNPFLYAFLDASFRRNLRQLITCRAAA
# CHO parental Ca: counter-screen for OX1R antagonists: effect in parental CHO cells; AID 463079; parental CHO-K1, ATP-induced calcium, Fluo-8 fluorescence; inhibition, % at 5.6 µM; hit rate 0.63% among 330,000;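 active means inhibition above that plate's mean sample inhibition plus 3 SD, cut at about 26% in these data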;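 further: 0% = ATP-challenged DMSO wells and 100% = DMSO wells without ATP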
#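 Test system: untransfected parental CHO cell line. Compound: one dose, 5.6 µM nominal. Detection: intracellular calcium via Fluo-8 no-wash fluorescent dye. Measure: % inhibition. Benchmarks: ATP-challenged DMSO wells low, unchallenged DMSO wells high.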
# GalR3 antagonist: human GalR3 antagonism | hit rate 0.44% among 360,000 | inhibition, % at 3 µM | HEK293 GalR3-CNG cAMP membrane potential fluorescence; galR3 body fused to GalR1 C-terminus | O60755;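 active means inhibition above the screen-wide average plus 3 SD, cut at about 13% in these data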;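 further: forskolin and galanin both at EC90 stimulate the cells; cAMP rise reported by CNG channel membrane potential dye signal; 0% = forskolin plus galanin with DMSO and 100% = forskolin alone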
# Target sequence (O60755 1-299 limits assumed): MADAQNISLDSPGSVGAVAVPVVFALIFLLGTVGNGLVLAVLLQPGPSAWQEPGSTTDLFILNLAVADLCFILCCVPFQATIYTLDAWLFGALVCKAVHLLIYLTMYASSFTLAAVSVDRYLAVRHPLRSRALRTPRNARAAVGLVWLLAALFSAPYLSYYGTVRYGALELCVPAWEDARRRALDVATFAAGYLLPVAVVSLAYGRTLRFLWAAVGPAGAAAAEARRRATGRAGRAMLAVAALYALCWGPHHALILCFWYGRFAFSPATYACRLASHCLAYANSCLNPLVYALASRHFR
# OX1R antag-1: blocks the human orexin 1 receptor | hit rate 0.43% among 330,000 | inhibition, % at 5 µM | AID 434989 | CHO/OX1R cells, Fluo-8 calcium fluorescence, orexin A | O43613;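 active means inhibition above its plate's threshold, mean inhibition of all tested compounds on the plate plus 3 SD, cut at about 37% in these data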;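 further: 0% = orexin A challenge wells and 100% = SB-334867-A antagonist wells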
# OX1R antag-2: blocks the human orexin 1 receptor; inhibition, % at 6.6 µM; OX1R-expressing cells, FRET antagonist read-out; AID 485270; O43613; hit rate 1.8% among 330,000; in the data active means inhibition mostly above about 38%, no sharp cut-off; inactive means mostly below about 40%;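 further: 0% = agonist challenge alone and 100% = reference antagonist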
# An asterisk follows results filed as active; nt = not tested or not shown. Rows were chosen to be rich in hits. Some 3.1% of all compounds tested hit in one or more screens of this group.
SMILES,GPR7 antag,CHO parental Ca,GalR3 antagonist,OX1R antag-1,OX1R antag-2
COc1ccc(C(O)c2nc(-c3ccc(N(C)C)cc3)cs2)cc1 (stereo not drawn),nt,nt,-6,nt,nt
OC(CNCCc1ccccc1)COc1ccc(OCC(O)CNCCc2ccccc2)cc1 (stereo not drawn),32*,-12,-2,-29,6
Cc1ccc(CS(=O)Cc2ccc(C(=O)N3CCN(c4cccc(C)c4C)CC3)o2)cc1 (stereo not drawn),nt,nt,-6,nt,nt
COc1ccccc1C(=O)N1CCN(C(=O)[C@H]2O[C@@H](n3cnc4c(N)ncnc43)[C@H](O)[C@@H]2O)CC1,nt,nt,7,nt,nt
COc1ccc(CN(C)C(=O)c2cc(-c3ccccc3)nc3ccc(C)cc23)c(OC)c1OC,4,-15,-2,10,63*
CC1=C(C)/C(=N\OS(=O)(=O)c2ccccc2)C=CC1=O,58*,65*,nt,74*,150*
Cc1ccc2[nH]c(CNC(=O)c3ccccc3F)cc2c1,-13,-13,-10,-29,8
CN(C)/C=C/C(=O)c1ccc(Oc2ccccc2)cc1,-2,-7,-3,0,13
O=C(Nc1ccc(Br)cc1)C1OCCc2ccccc21 (stereo not drawn),-8,-19,-2,-15,15
O=C(NCCCN1CCN(CCCNC(=O)c2cc([N+](=O)[O-])ccc2Cl)CC1)c1cc([N+](=O)[O-])ccc1Cl,-18,1,2,3,72*
COc1ccc(-c2nc3ccccn3c2Cl)cc1,3,-13,2,-18,43*
O=C(COC(=O)COc1ccccc1)Nc1cccc([N+](=O)[O-])c1,-11,-2,-4,-9,25
COCCCNCCCCOc1ccc(Br)cc1Cl,1,-5,-7,-19,8
CC1CC(C)CN(C(=O)CNC(=O)c2ccc3ccccc3c2)C1 (stereo not drawn),-5,-10,-4,-18,74*
Cc1ccc(CCNC(=O)CC(C)CC2=NS(=O)(=O)c3ccccc3N2)cc1 (stereo not drawn),-15,-10,-6,-6,4
Cc1cc(C(=O)Cn2nc(C(=O)O)c3ccccc3c2=O)c(C)n1CCc1ccc(Cl)cc1,-12,-15,-4,13,49*
O=c1c2sc(-c3ccccc3)cc2nc2n1CCC2,1,-10,-4,-16,52*
CC(C)C1/C(=N/O)CC(c2ccccc2)NC1c1ccccc1 (stereo not drawn),21*,-9,-4,-11,3
C=CCCC1CN(Cc2ccc(OC)cc2)S(=O)(=O)c2c(F)cccc2O1 (stereo not drawn),nt,nt,-5,nt,nt
O=[N+]([O-])c1ccc(S(=O)(=O)N2CCN(Cc3c[nH]c4ccccc34)CC2)cc1,7,-5,-1,-26,49*
O=S(=O)(c1cccs1)N1CCCc2ccccc21,2,56*,-3,-9,21
COc1ccc(-c2cc(C(F)(F)F)nc(S(=O)(=O)CCCC(=O)Nc3cccnc3Cl)n2)cc1OC,-10,nt,17*,nt,nt
COc1ccc(CCN(C)C(=O)c2cc(-c3ccccc3)nc3ccc(C)cc23)cc1OC,-2,-22,1,-11,70*
Cc1cc(Br)ccc1NC(=O)CN1C(=O)C2C3CC(c4ccccc4)C(C3)C2C1=O (stereo not drawn),21,31*,-6,40,10
Cc1c(C(=O)Nc2ccccn2)oc2c(Cl)cccc12,nt,-47,-6,-25,34*
SMILES,GPR7 antag,CHO parental Ca,GalR3 antagonist,OX1R antag-1,OX1R antag-2
Cc1cccc2[nH]c3c(N4CC=C(c5ccc(F)cc5)CC4)ncnc3c12,-12,36*,-2,19,77*
OCCOC1CCCc2oc(-c3ccccc3)c(C#CC3(O)CCCCC3)c21 (stereo not drawn),nt,nt,-5,nt,nt
CC1CCN(C(=O)c2ncn3c2C(=O)N[C@H](C)C3)CC1,nt,nt,-7,nt,nt
CC(=O)Nc1ccc(Nc2c3c4c(cccc4n(C)c2=O)C(=O)c2ccccc2-3)cc1,-3,-15,-3,-16,28
CCOc1ccc(C(CCc2ccccc2)NC(=O)c2ccccc2OC)cc1OCC (stereo not drawn),2,24,nt,47*,14
CCC(C)/C(C)=N/Nc1ccc(S(N)(=O)=O)cc1[N+](=O)[O-] (stereo not drawn),-18,21,1,-19,76*
N#C/C(=C\c1ccc(Sc2nc3ccccc3[nH]2)o1)c1ccccc1,10,32,-4,56*,74*
CC1(C(=O)NCc2ccccc2Br)CCN1Cc1ccc(-c2ccccc2)o1 (stereo not drawn),nt,nt,-9,nt,nt
Cc1cc(C(=O)N2CCC2(C)C(=O)Nc2cccc3ccccc23)nn1C (stereo not drawn),nt,nt,-4,nt,nt
C[C@H](O)[C@@H]1C(=O)N2CCc3ccc(-c4ccccc4)cc3[C@@H]2C[C@@H]1N(C)C(=O)c1ccco1,nt,nt,-4,nt,nt
COC(=O)[C@]12C[C@H](CC(=O)NCc3ccc(C)o3)C(=O)N(Cc3ccccc3)C1=C[C@H](C1CCCC1)O[C@@H]2C,nt,nt,-3,nt,nt
CC(C)(C)NC(=O)CSc1nc2ccc(NC(=O)CSc3nnnn3Cc3ccccc3)cc2s1,-2,37*,-4,42,66
CC1CCC(C(C)C)C(OC(=O)C[n+]2cc(-c3ccc(Cl)cc3)n3c2CCCCC3)C1 (stereo not drawn),59*,18,-9,12,18
COc1ccc(N=C2SCC(c3ccc(C)cc3)=NN2CCO)cc1,17,-5,-3,-6,15
Nc1cc(=O)nc(SCC(=O)N2CCN(c3ccccc3)CC2)n1-c1ccc(F)cc1,-5,-6,-3,-14,-7
c1ccc2c(c1)[nH]c1nc3nncn3nc12,-13,-13,1,-15,53*
COc1ccc(Nc2nc3ccccc3nc2NS(=O)(=O)c2cccs2)c(OC)c1,-13,-16,-4,3,14
COC(=O)C1=C(C)N(Cc2ccc(C(F)(F)F)cc2)C(=NCc2ccccc2)NC1c1ccc(Cl)cc1 (stereo not drawn),nt,nt,-7,nt,nt
Cc1cc(C)c(C(N)=O)c(SCC(=O)c2cc(C)n(-c3cc(C)on3)c2C)n1,nt,31*,-2,15,12
O=C(COC(=O)c1ccc([N+](=O)[O-])o1)NC1CCCCC1,nt,-4,-5,-30,24*
Cc1ccc(CN(C)C(=O)COC(=O)CSc2ccc(C(N)=O)cc2[N+](=O)[O-])cc1,nt,-10,-3,-25,58*
Oc1[nH]c(=S)sc1/C=C1\C(c2ccccc2)=Nc2ccccc21,5,18,-3,23,76*
CCOc1ccc(CN2CCN(CC3CC3)CC2CCO)cc1 (stereo not drawn),-21,-13,-9,-20,4
COc1ccc2[nH]c(C(=O)N/N=C/c3ccccc3OC)cc2c1,15,-6,0,-3,56*
O=C(Nc1ccc([N+](=O)[O-])cn1)c1ccc(Br)o1,-2,-10,-5,-5,64*
S=c1[nH]nc(-c2ccncc2)n1/N=C/c1cn(-c2ccccc2)nc1-c1ccccc1,-13,-68,4,-59,52*
O=C(CSc1nncn1-c1cccnc1)N(c1ccccc1)c1ccccc1,-5,8,-2,-23,11
